Data as given in ChEMBL document CHEMBL1158541, “Water-soluble PDE4 inhibitors for the treatment of dry eye” (Bioorg Med Chem Lett, 2010).
In brackets after ≈: the same amount, converted by molar mass. Activity calls are given as the source filed them. No cut-off for these calls is given here.

Columns and labels:
[1] = Inhibition of PDE4 expressed in HEK293 cells coexpressing cyclic nucleotide gated ion channel mutant assessed as inhibition of NECA-induced cAMP production treated 15 mins before NECA challenge measured after 45 mins by FLIPR assay; format: cell-based
[2] = biological target: 3',5'-cyclic-AMP phosphodiesterase 4B (Homo sapiens, UniProt Q07343); assay: Inhibition of human His6-tagged PDE4B (152-487) expressed in Escherichia coli BL21 (DE3) after 1 hr
[3] = Solubility in 0.1 M phosphate buffer at pH 7.4 by shake-flask method; format: physicochemical
Outline: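 Shake-flask solubility in 0.1 M phosphate buffer, pH 7.4.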

[4] = Solubility in water; format: physicochemical
[5] = system: Rattus norvegicus; assay: Induction of tear secretion in rat at 10 ug/ml by topical administration after 10 mins by phenol red thread test; format: functional, organism-based
Outline: (§1)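 Rats received compound topically, and tear secretion was measured 10 min later by phenol red thread test. Percent increase is relative to untreated animals, and significance is versus saline by ANOVA with Dunnett's post-test. Positive control was isoproterenol (10 µg/mL).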

[6] = species on record: Oryctolagus cuniculus; assay: Antiinflammatory activity in rabbit assessed as inhibition of lacrimal gland inflammation-induced dry eye at 0.001 to 10 ug/ml bid for 4 days; format: functional, organism-based; conditions: Lachrymal gland, 0.01 to 10 ug/ml, in the assay text read “0.01 to 10 ug/ml” for “0.001 to 10 ug/ml”
Outline: (§2)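 Rabbit dry eye induced by lacrimal gland inflammation. Compound given topically b.i.d. for 4 days. Read-out is corneal staining, scored as percent inhibition versus vehicle, with dexamethasone (100 µg/mL) as positive control. Statistics by ANOVA with Dunnett's post-test.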

[7] = system: Rattus norvegicus; assay: Induction of tear secretion in rat at 100 ug/ml by topical administration after 10 mins by phenol red thread test; format: functional, organism-based; outline: as §1
[8] = species on record: Oryctolagus cuniculus; assay: Antiinflammatory activity in rabbit assessed as inhibition of lacrimal gland inflammation-induced dry eye at 10 ng/ml to 10 ug/ml bid for 4 days; format: functional, organism-based; conditions: Lachrymal gland; outline: as §2
[9] = system: HEK293; assay: Inhibition of PDE4 expressed in HEK293 cells coexpressing cyclic nucleotide gated ion channel mutant assessed as inhibition of NECA-induced cAMP production at 70 uM treated 15 mins before NECA challenge measured after 45 mins by FLIPR assay; format: cell-based

3',5'-cyclic-AMP phosphodiesterase 4B, sequence (Q07343 whole entry): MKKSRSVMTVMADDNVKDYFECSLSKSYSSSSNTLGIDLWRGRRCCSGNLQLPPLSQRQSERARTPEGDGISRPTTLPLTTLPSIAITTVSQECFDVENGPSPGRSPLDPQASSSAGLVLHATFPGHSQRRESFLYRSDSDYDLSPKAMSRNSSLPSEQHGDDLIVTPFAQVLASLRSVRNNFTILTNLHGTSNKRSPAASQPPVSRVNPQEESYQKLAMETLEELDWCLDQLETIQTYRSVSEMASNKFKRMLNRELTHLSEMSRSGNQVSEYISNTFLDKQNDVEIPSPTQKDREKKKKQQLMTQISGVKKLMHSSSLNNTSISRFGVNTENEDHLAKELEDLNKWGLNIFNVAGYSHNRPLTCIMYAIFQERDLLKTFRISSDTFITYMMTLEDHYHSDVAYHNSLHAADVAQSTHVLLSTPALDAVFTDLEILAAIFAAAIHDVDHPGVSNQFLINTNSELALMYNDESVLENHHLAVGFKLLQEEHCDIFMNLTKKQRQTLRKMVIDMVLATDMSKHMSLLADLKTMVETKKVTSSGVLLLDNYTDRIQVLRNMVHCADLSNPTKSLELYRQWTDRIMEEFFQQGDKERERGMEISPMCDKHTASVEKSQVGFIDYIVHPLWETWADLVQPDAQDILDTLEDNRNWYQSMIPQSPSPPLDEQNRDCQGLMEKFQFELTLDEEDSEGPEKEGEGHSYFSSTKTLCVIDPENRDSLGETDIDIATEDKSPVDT

## COc1ccc2c(Nc3c(Cl)cncc3Cl)ccnc2c1OC1CCCC1
[1]
  IC50: 8.2 µM
[2]
  IC50: 3.3 µM

## COc1ccc2c(Nc3c(Cl)cncc3Cl)cc(=O)oc2c1OC1CCCC1
[1]
  IC50: 0.028 µM
[3]
  solubility thermodynamic: 0.0003 mg/mL (≈ 0.712 µM)

## COc1ccc2c(Nc3c(Cl)cncc3Cl)cc(=O)oc2c1OCCCCCN(C)C
[1]
  IC50: 0.66 µM
[3]
  solubility thermodynamic: 0.06 mg/mL (≈ 129 µM)
[2]
  IC50: 0.021 µM

## COc1ccc2c(c1OC1CCCC1)OCCC2Nc1c(Cl)cncc1Cl (stereo not given)
[1]
  IC50: > 30 µM
[2]
  IC50: > 30 µM

## COc1ccc2c(Nc3c(Cl)cncc3Cl)cc(=O)oc2c1OCCCCCCC(=O)O
[1]
  IC50: 0.12 µM
[4]
  solubility: 1.4 mg/mL (≈ 2910 µM)
[3]
  solubility thermodynamic: 1.4 mg/mL (≈ 2910 µM)
[2]
  IC50: 0.002 µM

## COc1ccc2c(Nc3c(Cl)cncc3Cl)cc(=O)oc2c1OCCCCCCCCC(=O)O
[1]
  IC50: 0.03 µM
[3]
  solubility thermodynamic: 0.3 mg/mL (≈ 589 µM)
[2]
  IC50: 0.001 µM

## COc1ccc2c(Nc3c(Cl)cncc3Cl)cc(=O)oc2c1OCCCCCCCCN(C)C
[1]
  IC50: 0.15 µM
[2]
  IC50: 0.002 µM

## COc1ccc2c(Nc3c(Cl)cncc3Cl)ncnc2c1OC1CCCC1
[1]
  IC50: 10 µM
[2]
  IC50: 2.3 µM

## COc1ccc2c(Nc3c(Cl)cncc3Cl)nncc2c1OC1CCCC1
[1]
  IC50: 1.1 µM
[2]
  IC50: 0.4 µM

## COc1ccc2c(Nc3c(Cl)cncc3Cl)cc(=O)oc2c1OCCCC(=O)O
[1]
  IC50: 0.89 µM
[2]
  IC50: 0.08 µM

## COc1ccc2c(Nc3c(Cl)cncc3Cl)cc(=O)oc2c1OCCCCN(C)C
[1]
  IC50: 1.82 µM
[5]
  Activity: Active
[6]
  Activity: Active
[3]
  solubility thermodynamic: 1.8 mg/mL (≈ 3980 µM)
[7]
  Activity: Active
[8]
  Activity: Active
[2]
  IC50: 0.045 µM

## COc1ccc2c(Nc3c(Cl)cncc3Cl)cc(=O)oc2c1OCCCCC(=O)O
[1]
  IC50: 0.73 µM
[3]
  solubility thermodynamic: 0.5 mg/mL (≈ 1100 µM)
[2]
  IC50: 0.043 µM

## COc1ccc2c(Nc3c(Cl)cncc3Cl)nccc2c1OC1CCCC1
[2]
  IC50: 0.5 µM
[9]
  inhibition: inactive

## COc1ccc2c(Nc3c(Cl)cncc3Cl)coc2c1OC1CCCC1
[1]
  IC50: > 30 µM
[2]
  IC50: 16 µM

## COc1ccc2c(Nc3c(Cl)cncc3Cl)cc(=O)oc2c1OCCCCCCCN(C)C
[1]
  IC50: 0.15 µM
[2]
  IC50: 0.003 µM

## COc1ccc2c(Nc3c(Cl)cncc3Cl)cc(=O)oc2c1OCCCCCCCC(=O)O
[1]
  IC50: 0.04 µM
[3]
  solubility thermodynamic: 0.3 mg/mL (≈ 606 µM)
[2]
  IC50: 0.002 µM

## COc1ccc2c(Nc3c(Cl)cncc3Cl)cc(=O)oc2c1OCCCCCCN(C)C
[1]
  IC50: 0.18 µM
[2]
  IC50: 0.005 µM

## O=C(Nc1c(Cl)cncc1Cl)c1ccc(OC(F)F)c(OCC2CC2)c1 [ROFLUMILAST]
[1]
  IC50: 0.001 µM

## COc1ccc(C(=O)Nc2c(Cl)cncc2Cl)cc1OC1CCCC1
[1]
  IC50: 0.013 µM

## COc1ccc2c(Nc3c(Cl)cncc3Cl)cc(=O)oc2c1OCCCCCC(=O)O
[1]
  IC50: 0.28 µM
[4]
  solubility: 0.9 mg/mL (≈ 1930 µM)
[3]
  solubility thermodynamic: 0.9 mg/mL (≈ 1930 µM)
[2]
  IC50: 0.017 µM

## COc1ccc2c(Nc3c(Cl)cncc3Cl)cc(=O)oc2c1OCCCN(C)C
[1]
  IC50: > 30 µM
[2]
  IC50: 0.67 µM

## COc1ccc2c(Nc3c(Cl)cncc3Cl)cc(=O)oc2c1OCC(=O)O
[1]
  IC50: 5.35 µM
[2]
  IC50: 1.18 µM
